Reference: ChEMBL document CHEMBL4014343 (J Med Chem, 2017)
Activity calls are given as the source filed them. No cut-off for these calls is given here.

How the values were obtained:
[1] = biological target: Cyclin-dependent kinase 2/cyclin E1 (Homo sapiens) (UniProt P24864+P24941); assay: Inhibition of recombinant human N-terminal GST-tagged CDK2 (M1 to L298 residues)/Cyclin E1 (M1 to A395 residues) expressed in sf9 cells at 1 uM using RB-CTF as substrate by filter binding assay
Outline: (§1)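 Single-point profiling at 1 μM in a 22-kinase panel, performed externally by ProQinase; activity read as residual percent of control.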

[2] = biological target: Cyclin-dependent kinase 4/cyclin D1 (Homo sapiens) (UniProt P11802+P24385); assay: Inhibition of recombinant human N-terminal GST-tagged CDK4 (S4 to E303 residues)/Cyclin D1 (Q4 to I295 residues) expressed in sf9 cells at 1 uM using RB-CTF as substrate by filter binding assay; outline: as §1
[3] = biological target: Cyclin-dependent kinase 5/CDK5 activator 1 (Homo sapiens) (UniProt Q00535+Q15078); assay: Inhibition of recombinant human N-terminal GST-tagged CDK5 (M1 to P292 residues)/p35NCK (M1 to R307 residues) expressed in baculovirus infected sf9 cells at 1 uM using RB-CTF as substrate by filter binding assay; outline: as §1
[4] = biological target: T1, Aurora kinase C (Homo sapiens) (UniProt Q9UQB9); assay: Inhibition of human N-terminal GST-tagged Aurora B (M1 to S27 residues) expressed in sf9 cells at 1 uM using CDC25C-derived peptide as substrate by filter binding assay; outline: as §1
T1 sequence (whole entry): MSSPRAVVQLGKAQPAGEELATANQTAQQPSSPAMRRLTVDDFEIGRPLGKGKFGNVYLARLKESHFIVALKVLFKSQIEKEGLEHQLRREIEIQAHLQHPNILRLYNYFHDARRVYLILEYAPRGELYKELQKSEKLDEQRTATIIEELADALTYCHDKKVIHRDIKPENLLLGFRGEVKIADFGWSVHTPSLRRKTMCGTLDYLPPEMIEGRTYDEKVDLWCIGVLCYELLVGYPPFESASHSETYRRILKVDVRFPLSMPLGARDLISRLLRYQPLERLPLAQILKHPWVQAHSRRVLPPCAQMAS

[5] = biological target: T2, Insulin-like growth factor 1 receptor (Homo sapiens, UniProt P08069); assay: Inhibition of IGF1R phosphorylation at Tyr1161 residue in human MCF7 cells at 0.5 uM after 1 hr by immunoblot analysis; assay type: cell-based
Outline: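 MCF7 (DMEM/10% FBS, 24 h) treated with increasing concentrations for 1 h; 40 μg lysate on 10% SDS-PAGE, probed with p-IGF-1R (Y1161) antibody 1:1000 overnight at 4 °C; β-actin loading control, PI3K inhibitor positive control.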

[6] = biological target: T2, Insulin-like growth factor 1 receptor; assay: Inhibition of IGF1R in human MCF7 cells assessed as reduction in Akt phosphorylation at Ser473 residue after 24 hrs by immunoblot analysis; assay type: cell-based
Outline: (§2)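 Cells in their medium with 10% FBS exposed to rising concentrations for 24 h; whole-cell lysates immunoblotted for p-Akt (S473) and total Akt; PI3K inhibitor at 10 μM as positive control.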

[7] = biological target: T2, Insulin-like growth factor 1 receptor; assay: Inhibition of IGF1R in human MDA-MB-231 cells assessed as reduction in Akt phosphorylation at Ser473 residue after 24 hrs by immunoblot analysis; assay type: cell-based; outline: as §2
MCF7 [8] = assay: Induction of apoptosis in human MCF7 cells assessed as PARP cleavage after 6 hrs by immunoblot analysis; assay type: functional, cell-based
Outline: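 MCF7 in DMEM/10% FBS for 24 h, then treated 6 h; 0.1% DMSO as non-treated, Src inhibitor (10 μM) as positive control. Lysates (40 μg protein) on 10% SDS-PAGE, immunoblotted for PARP cleavage with ECL detection; β-actin loading control.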

MCF7 [9] = assay: Cell cycle arrest in human MCF7 cells assessed as accumulation at G2/M phase up to 1 uM after 24 to 48 hrs by propidium iodide staining based FACS analysis; assay type: functional
Outline: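 MCF7 cells grown 24 h in DMEM with 10% FBS and 1% PS, then exposed to 1 μM for 24 and 48 h. Pellets fixed in 70% ethanol for at least 24 h, washed twice in ice-cold PBS, treated with RNase A (50 μg/mL, 1 h, 37 °C), stained with PI (50 μg/mL, 5 min), and DNA content read by FACS.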

MOLT-4 = assay: Growth inhibition of human MOLT4 cells incubated for 48 hrs by sulforhodamine B assay; assay type: functional, cell-based
RPMI-8226 = assay: Growth inhibition of human RPMI8226 cells incubated for 48 hrs by sulforhodamine B assay; assay type: functional, cell-based
SR = assay: Growth inhibition of human SR cells incubated for 48 hrs by sulforhodamine B assay; assay type: functional, cell-based
Outline: (§3)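 NCI-60 panel growth inhibition, run by the U.S. National Cancer Institute; GI50 values are means of two test series.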

A549 = assay: Growth inhibition of human A549/ATCC cells incubated for 48 hrs by sulforhodamine B assay; assay type: functional, cell-based
EKVX = assay: Growth inhibition of human EKVX cells incubated for 48 hrs by sulforhodamine B assay; assay type: functional, cell-based
NCI-H226 = assay: Growth inhibition of human NCI-H226 cells incubated for 48 hrs by sulforhodamine B assay; assay type: functional, cell-based
NCI-H23 = assay: Growth inhibition of human NCI-H23 cells incubated for 48 hrs by sulforhodamine B assay; assay type: functional, cell-based
NCI-H460 = assay: Growth inhibition of human NCI-H460 cells incubated for 48 hrs by sulforhodamine B assay; assay type: functional, cell-based
HCC 2998 = assay: Growth inhibition of human HCC2998 cells incubated for 48 hrs by sulforhodamine B assay; assay type: functional, cell-based
HCT-116 = assay: Growth inhibition of human HCT116 cells incubated for 48 hrs by sulforhodamine B assay; assay type: functional, cell-based
U-251 = assay: Growth inhibition of human U251 cells incubated for 48 hrs by sulforhodamine B assay; assay type: functional, cell-based; outline: as §3
M14 = assay: Growth inhibition of human M14 cells incubated for 48 hrs by sulforhodamine B assay; assay type: functional, cell-based
SK-MEL-2 = assay: Growth inhibition of human SK-MEL-2 cells incubated for 48 hrs by sulforhodamine B assay; assay type: functional, cell-based
SK-MEL-28 = assay: Growth inhibition of human SK-MEL-28 cells incubated for 48 hrs by sulforhodamine B assay; assay type: functional, cell-based
UACC-62 = assay: Growth inhibition of human UACC62 cells incubated for 48 hrs by sulforhodamine B assay; assay type: functional, cell-based; outline: as §3
OVCAR-5 = assay: Growth inhibition of human OVCAR5 cells incubated for 48 hrs by sulforhodamine B assay; assay type: functional, cell-based
A498 = assay: Growth inhibition of human A498 cells incubated for 48 hrs by sulforhodamine B assay; assay type: functional, cell-based
ACHN = assay: Growth inhibition of human ACHN cells incubated for 48 hrs by sulforhodamine B assay; assay type: functional, cell-based
CAKI-1 = assay: Growth inhibition of human Caki1 cells incubated for 48 hrs by sulforhodamine B assay; assay type: functional, cell-based
TK-10 = assay: Growth inhibition of human TK10 cells incubated for 48 hrs by sulforhodamine B assay; assay type: functional, cell-based; outline: as §3
UO-31 = assay: Growth inhibition of human UO31 cells incubated for 48 hrs by sulforhodamine B assay; assay type: functional, cell-based; outline: as §3
DU-145 = assay: Growth inhibition of human DU145 cells incubated for 48 hrs by sulforhodamine B assay; assay type: functional, cell-based
MDA-MB-468 = assay: Growth inhibition of human MDA-MB-468 cells incubated for 48 hrs by sulforhodamine B assay; assay type: functional, cell-based

T2 sequence (P08069 31-736 limits assumed): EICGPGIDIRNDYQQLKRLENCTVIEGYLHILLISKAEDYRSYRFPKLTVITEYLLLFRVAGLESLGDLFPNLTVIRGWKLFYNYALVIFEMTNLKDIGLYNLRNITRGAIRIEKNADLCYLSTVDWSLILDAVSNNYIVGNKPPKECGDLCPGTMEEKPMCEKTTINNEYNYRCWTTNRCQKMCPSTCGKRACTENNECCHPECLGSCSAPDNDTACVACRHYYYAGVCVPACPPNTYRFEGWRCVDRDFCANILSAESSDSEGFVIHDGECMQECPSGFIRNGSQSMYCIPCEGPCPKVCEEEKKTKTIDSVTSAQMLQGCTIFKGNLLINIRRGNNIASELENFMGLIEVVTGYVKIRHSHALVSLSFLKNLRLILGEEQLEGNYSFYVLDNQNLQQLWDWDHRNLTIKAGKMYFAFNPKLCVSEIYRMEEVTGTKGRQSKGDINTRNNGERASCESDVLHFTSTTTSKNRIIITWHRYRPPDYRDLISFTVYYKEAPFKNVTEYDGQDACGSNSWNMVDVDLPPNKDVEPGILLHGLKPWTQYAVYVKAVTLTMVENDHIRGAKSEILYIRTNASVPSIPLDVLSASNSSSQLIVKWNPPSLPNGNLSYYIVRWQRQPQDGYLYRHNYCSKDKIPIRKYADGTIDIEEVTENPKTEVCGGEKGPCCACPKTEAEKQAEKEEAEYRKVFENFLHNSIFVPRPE
T2 sequence (P08069 741-1367 limits assumed): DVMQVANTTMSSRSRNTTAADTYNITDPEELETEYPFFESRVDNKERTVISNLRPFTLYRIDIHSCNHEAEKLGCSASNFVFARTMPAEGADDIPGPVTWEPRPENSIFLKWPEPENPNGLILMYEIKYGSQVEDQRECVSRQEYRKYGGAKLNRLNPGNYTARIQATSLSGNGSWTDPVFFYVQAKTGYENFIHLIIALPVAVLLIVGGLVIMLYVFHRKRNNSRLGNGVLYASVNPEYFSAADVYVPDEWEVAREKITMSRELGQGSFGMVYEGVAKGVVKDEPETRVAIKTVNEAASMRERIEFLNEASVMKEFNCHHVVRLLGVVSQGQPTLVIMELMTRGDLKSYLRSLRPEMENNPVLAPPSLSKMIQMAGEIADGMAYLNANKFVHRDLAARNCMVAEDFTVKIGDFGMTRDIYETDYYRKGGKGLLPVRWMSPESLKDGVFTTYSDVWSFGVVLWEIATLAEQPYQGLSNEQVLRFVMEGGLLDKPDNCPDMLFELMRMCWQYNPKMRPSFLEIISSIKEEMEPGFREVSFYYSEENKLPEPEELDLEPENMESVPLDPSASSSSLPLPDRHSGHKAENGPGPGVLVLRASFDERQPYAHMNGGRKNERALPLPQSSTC
Chain of Cyclin-dependent kinase 5/CDK5 activator 1 (Homo sapiens) (Q00535 whole entry, the tested form may be a part): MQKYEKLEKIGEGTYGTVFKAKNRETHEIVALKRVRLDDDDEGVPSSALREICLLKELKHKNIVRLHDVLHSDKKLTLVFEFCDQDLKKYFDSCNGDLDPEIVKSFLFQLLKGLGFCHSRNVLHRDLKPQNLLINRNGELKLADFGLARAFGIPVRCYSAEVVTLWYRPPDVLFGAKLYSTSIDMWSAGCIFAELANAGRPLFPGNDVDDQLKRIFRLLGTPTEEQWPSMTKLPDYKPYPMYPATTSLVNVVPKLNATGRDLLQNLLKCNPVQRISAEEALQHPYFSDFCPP
Chain of Cyclin-dependent kinase 5/CDK5 activator 1 (Homo sapiens) (Q15078 99-307 partner limits assumed): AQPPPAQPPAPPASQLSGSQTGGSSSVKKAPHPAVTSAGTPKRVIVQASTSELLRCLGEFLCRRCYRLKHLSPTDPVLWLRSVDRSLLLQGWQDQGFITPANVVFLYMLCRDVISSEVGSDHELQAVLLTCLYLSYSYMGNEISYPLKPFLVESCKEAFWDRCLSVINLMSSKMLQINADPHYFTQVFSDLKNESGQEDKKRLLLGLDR

## CN1CCN(CCO/N=C2/C(=C3/C(=O)Nc4ccccc43)Nc3ccccc32)CC1
[1]
  inhibition: inactive
[2]
  inhibition: inactive
[3]
  inhibition: inactive
[4]
  inhibition: inactive
[5]
  inhibition: Active
[6]
  inhibition: Dose-dependent effect
[7]
  inhibition: Dose-dependent effect
MCF7 [8]
  Activity: Active
MCF7 [9]
  Activity: Active
MOLT-4
  growth inhibition (GI): Active
RPMI-8226
  growth inhibition (GI): Active
SR
  growth inhibition (GI): Active
A549
  growth inhibition (GI): Active
EKVX
  growth inhibition (GI): Active
NCI-H226
  growth inhibition (GI): Active
NCI-H23
  growth inhibition (GI): Active
NCI-H460
  growth inhibition (GI): Active
HCC 2998
  growth inhibition (GI): Active
HCT-116
  growth inhibition (GI): Active
U-251
  growth inhibition (GI): Active
M14
  growth inhibition (GI): Active
SK-MEL-2
  growth inhibition (GI): Active
SK-MEL-28
  growth inhibition (GI): Active
UACC-62
  growth inhibition (GI): Active
OVCAR-5
  growth inhibition (GI): Active
A498
  growth inhibition (GI): Active
ACHN
  growth inhibition (GI): Active
CAKI-1
  growth inhibition (GI): Active
TK-10
  growth inhibition (GI): Active
UO-31
  growth inhibition (GI): Active
DU-145
  growth inhibition (GI): Active
MDA-MB-468
  growth inhibition (GI): Active
